The target of test [1] is Sodium-dependent serotonin transporter (Rattus norvegicus, UniProt P31652). The test can be described thus: Binding affinity at the Serotonin transporter in rat midbrain by inhibition of 0.5 nM [3H]-paroxetine binding. The format is tissue-based.
In test [2] the target is Monoamine transporters; serotonin & dopamine (Rattus norvegicus) (UniProt P31652+P23977). Nature of the test: Ratio of IC50 value against Serotonin transporter to that of dopamine transporter. Type of test: protein assay.
Monoamine transporters; serotonin & dopamine (Rattus norvegicus), sequence (P23977 whole entry, looked up): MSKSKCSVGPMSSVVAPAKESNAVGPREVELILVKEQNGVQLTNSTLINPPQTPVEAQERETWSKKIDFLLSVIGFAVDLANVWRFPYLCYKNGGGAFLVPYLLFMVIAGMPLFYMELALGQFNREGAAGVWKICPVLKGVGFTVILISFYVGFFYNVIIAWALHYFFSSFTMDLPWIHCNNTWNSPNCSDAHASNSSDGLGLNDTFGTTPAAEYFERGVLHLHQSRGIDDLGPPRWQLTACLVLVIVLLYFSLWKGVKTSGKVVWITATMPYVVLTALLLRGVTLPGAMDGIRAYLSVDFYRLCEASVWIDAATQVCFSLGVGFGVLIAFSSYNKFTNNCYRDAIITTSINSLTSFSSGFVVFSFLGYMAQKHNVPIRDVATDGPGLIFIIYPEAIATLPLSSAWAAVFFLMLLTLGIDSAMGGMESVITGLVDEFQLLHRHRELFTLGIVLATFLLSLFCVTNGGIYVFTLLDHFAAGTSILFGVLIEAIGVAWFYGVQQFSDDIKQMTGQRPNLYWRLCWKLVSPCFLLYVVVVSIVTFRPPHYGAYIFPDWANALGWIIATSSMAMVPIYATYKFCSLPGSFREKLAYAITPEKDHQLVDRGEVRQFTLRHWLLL
Monoamine transporters; serotonin & dopamine (Rattus norvegicus), sequence (P31652 whole entry, looked up): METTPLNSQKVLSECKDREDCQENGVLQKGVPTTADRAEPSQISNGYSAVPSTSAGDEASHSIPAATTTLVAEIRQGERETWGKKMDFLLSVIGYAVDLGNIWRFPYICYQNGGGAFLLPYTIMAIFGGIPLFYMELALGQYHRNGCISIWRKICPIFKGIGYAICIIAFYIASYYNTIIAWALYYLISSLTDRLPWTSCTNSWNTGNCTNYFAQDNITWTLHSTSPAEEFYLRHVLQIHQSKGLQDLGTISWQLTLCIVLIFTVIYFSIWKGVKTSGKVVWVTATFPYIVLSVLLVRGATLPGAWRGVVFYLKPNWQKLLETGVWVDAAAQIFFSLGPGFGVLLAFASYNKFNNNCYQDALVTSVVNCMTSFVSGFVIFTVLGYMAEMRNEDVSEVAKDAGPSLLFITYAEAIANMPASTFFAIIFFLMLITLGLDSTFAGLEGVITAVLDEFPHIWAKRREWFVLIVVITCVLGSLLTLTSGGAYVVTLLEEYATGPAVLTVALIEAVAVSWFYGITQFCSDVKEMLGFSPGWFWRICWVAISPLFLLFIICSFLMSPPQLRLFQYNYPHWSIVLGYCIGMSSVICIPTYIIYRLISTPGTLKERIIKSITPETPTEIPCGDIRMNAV
Test [3] concerns the target Monoamine transporters; Norepininephrine & dopamine (Rattus norvegicus) (UniProt P23977+Q9WTR4). Nature of the test: Ratio of IC50 value against NE to that of DA transporters. Type of test: protein assay. The method in brief: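 Competition binding against 0.5 nM [3H]WIN 35,428 (DA transporter) or 0.5 nM [3H]nisoxetine (NE transporter). The IC50 is the mean ± standard error of three or four experiments, each run in triplicate. Selectivity ratios are NE/DA or 5-HT/DA quotients of the IC50 values.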

In test [4] the target is Norepinephrine transporter (Rattus norvegicus, UniProt Q9WTR4). The test can be described thus: Binding affinity at the Norepinephrine transporter in rat frontal cortex by inhibition of 0.5 nM [3H]nisoxetine binding. The format is tissue-based.
Norepinephrine transporter, sequence (Q9WTR4 whole entry): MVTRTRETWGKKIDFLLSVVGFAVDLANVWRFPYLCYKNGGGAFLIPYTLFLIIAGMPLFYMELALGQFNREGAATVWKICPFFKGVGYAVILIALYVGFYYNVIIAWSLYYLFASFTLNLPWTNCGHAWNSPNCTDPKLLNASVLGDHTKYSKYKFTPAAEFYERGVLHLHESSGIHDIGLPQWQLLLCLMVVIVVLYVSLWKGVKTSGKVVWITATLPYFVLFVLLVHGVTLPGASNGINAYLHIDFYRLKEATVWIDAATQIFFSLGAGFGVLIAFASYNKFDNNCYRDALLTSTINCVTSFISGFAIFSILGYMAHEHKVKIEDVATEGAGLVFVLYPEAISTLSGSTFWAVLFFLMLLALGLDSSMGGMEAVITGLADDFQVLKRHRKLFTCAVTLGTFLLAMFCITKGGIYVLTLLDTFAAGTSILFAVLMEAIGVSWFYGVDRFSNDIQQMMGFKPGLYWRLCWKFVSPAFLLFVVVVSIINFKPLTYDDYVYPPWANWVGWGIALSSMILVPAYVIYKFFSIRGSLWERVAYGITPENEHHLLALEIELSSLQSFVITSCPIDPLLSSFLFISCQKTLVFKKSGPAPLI
Test [5] concerns the target Sodium-dependent dopamine transporter (Rattus norvegicus, UniProt P23977). Nature of the test: Binding affinity at the Dopamine transporter in rat striata by inhibition of 0.5 nM [3H]WIN-35428 binding.

This passage reports IC50 and Ratio results from ChEMBL document CHEMBL1128444 (J Med Chem, 1995).

Sodium-dependent dopamine transporter, sequence (P23977 whole entry): as the sequence (P23977 whole entry, looked up) above
Sodium-dependent serotonin transporter, sequence (P31652 whole entry): as the sequence (P31652 whole entry, looked up) above

As to `COC(=O)C1C(c2ccc(Cl)c(C)c2)CC2CCC1N2C` (stereo not drawn), the IC50 (as a rule, the concentration that inhibits the measured activity by half) is 10.5 nM in test [1], 36.2 nM in test [4] and 0.81 nM in test [5]. Besides, the values for the Ratio in test [2] and in test [3] were 13 and 45, respectively.

For `COC(=O)C1C(c2ccc(Cl)c(Cl)c2)CC2CCC1N2C` (stereo not drawn), the figures for the IC50 in test [1], in test [4] and in test [5] were 3.13 nM, 18 nM and 0.79 nM, respectively. For the same molecule, the Ratio in test [2] was determined as 4.

For the molecule `Cc1ccccc1OC(=O)C1C(c2ccc(Cl)cc2)CC2CCC1N2C` (stereo not drawn), the Ratio in test [2] was 965; in test [3], 1220. The IC50 in test [4] was 4780 nM; in test [5] it was 3.91 nM.

Regarding `CCN(CC)C(=O)C1C(c2ccc(Cl)cc2)CC2CCC1N2C` (stereo not drawn), the figures for the IC50 in test [1], in test [4] and in test [5] were 9430 nM, 5530 nM and 5.48 nM, respectively. Besides, the Ratio in test [2] amounted to 1730; in test [3] it was 1010.

In the case of `CON(C)C(=O)C1C(c2ccc(Cl)cc2)CC2CCC1N2C` (stereo not drawn), the IC50 in test [1] worked out at 724 nM; in test [4], 549 nM; in test [5], 0.85 nM. For the same molecule, the Ratio in test [2] turned out to be 852; in test [3], 646.

In the case of `CN(C)C(=O)C1C(OC(=O)c2ccccc2)CC2CCC1N2C` (stereo not drawn), the half-inhibitory concentration (IC50) in test [1] is 144000 nM; in test [4] it was 7330 nM; in test [5] it was 127 nM. Also, the Ratio stood at 1130 in test [2] and 58 in test [3].

Take `Cc1ccc(C2CC3CCC(C2C(=O)Oc2cccc(C)c2)N3C)cc1` (stereo not drawn): the Ratio in test [2] turned out to be 639; in test [3], 261. In addition, the IC50 is 2140 nM in test [4] and 8.19 nM in test [5].

Regarding `CC(C)OC(=O)C1C(OC(=O)c2ccccc2)CC2CCC1N2C` (stereo not drawn), the results for the IC50 in test [1] and in test [4] were 25200 nM and 30300 nM, respectively.

Regarding `CCC(CC)OC(=O)C1C(c2ccc(C)cc2)CC2CCC1N2C` (stereo not drawn), the Ratio in test [2] was 236; in test [3], 180. Also, the IC50 in test [4] stood at 3440 nM; in test [5] it was 19.1 nM.

With `COc1ccc(OC(=O)C2C(c3ccc(C)cc3)CC3CCC2N3C)cc1` (stereo not drawn), the concentration for half-maximal inhibition (IC50) in test [1] was found to be 82300 nM; in test [4], 3150 nM; in test [5], 95.6 nM. Also, the Ratio in test [2] amounted to 861; in test [3] it was 33.

On to `CN1C2CCC1C(C(=O)OCCCc1ccccc1)C(OC(=O)c1ccccc1)C2` (stereo not drawn), for which the IC50 amounted to 374 nM in test [1], 4890 nM in test [4] and 147 nM in test [5]. Besides, the Ratio in test [2] came out at 2.5; in test [3], 33.

Consider `CCOC(=O)C1C(OC(=O)c2ccccc2)CC2CCC1N2C` (stereo not drawn), for which the IC50 in test [1] came out at 5800 nM; in test [4], 10000 nM; in test [5], 195 nM. Besides, the Ratio in test [2] was found to be 30; in test [3], 51.

With `CNC(=O)C1C(c2ccc(Cl)cc2)CC2CCC1N2C` (stereo not drawn), the figures for the 50% inhibitory concentration (IC50) in test [1], in test [4] and in test [5] were 1310 nM, 1580 nM and 12.4 nM, respectively. Besides, the results for the Ratio in test [2] and in test [3] were 106 and 128, respectively.

Take `CCCOC(=O)C1C(OC(=O)c2ccccc2)CC2CCC1N2C` (stereo not drawn): the IC50 in test [1] is 4520 nM; in test [4] it was 6120 nM; in test [5] it was 196 nM. Moreover, the Ratio in test [2] stood at 23; in test [3], 31.

As to `CN(C(=O)C1C(c2ccc(Cl)cc2)CC2CCC1N2C)c1ccccc1` (stereo not drawn), the IC50 is 23600 nM in test [1], 2200 nM in test [4] and 45.5 nM in test [5]. Also, the Ratio in test [2] turned out to be 519; in test [3] it was 48.

Take `CN1C2CCC1C(C(=O)OCc1ccccc1)C(OC(=O)c1ccccc1)C2` (stereo not drawn): the figures for the IC50 in test [1], in test [4] and in test [5] were 302 nM, 20800 nM and 257 nM, respectively. Also, the Ratio in test [2] stood at 1.2; in test [3] it was 81.

Consider `CN1C2CCC1C(C(=O)Oc1ccc(I)cc1)C(c1ccc(Cl)cc1)C2` (stereo not drawn), for which the values for the IC50 in test [1], in test [4] and in test [5] were 1230 nM, 968 nM and 32.6 nM, respectively. Also, the values for the Ratio in test [2] and in test [3] were 38 and 30, respectively.

In the case of `CN(C)C(=O)C1C(c2ccc(Cl)cc2)CC2CCC1N2C` (stereo not drawn), the values for the IC50 in test [1], in test [4] and in test [5] were 1080 nM, 942 nM and 1.38 nM, respectively. Moreover, the Ratio in test [2] was 782; in test [3], 683.

In the case of `CN1[C@H]2CC[C@@H]1[C@@H](C(=O)N1CCCC1)[C@@H](c1ccc(Cl)cc1)C2`, the IC50 in test [1] was found to be 12400 nM; in test [4] it was 3950 nM; in test [5], 1.38 nM. Moreover, the Ratio in test [2] came to 8980; in test [3], 2860.

Take `Cc1ccc(C2CC3CCC(C2C(=O)OC2CC2)N3C)cc1` (stereo not drawn): the Ratio in test [2] came to 634; in test [3] it was 383. In addition, the IC50 in test [4] came to 644 nM; in test [5], 1.68 nM.

With `CN1C2CCC1C(C(=O)N1CCC1)C(c1ccc(Cl)cc1)C2` (stereo not drawn), the 50% inhibitory concentration (IC50) came to 814 nM in test [1], 990 nM in test [4] and 6.57 nM in test [5]. The values for the Ratio in test [2] and in test [3] were 124 and 151, respectively.

With `Cc1ccc(OC(=O)C2C(c3ccc(Cl)cc3)CC3CCC2N3C)cc1` (stereo not drawn), the Ratio in test [2] worked out at 44; in test [3], 45. Also, the IC50 is 1280 nM in test [4] and 27.4 nM in test [5].

Turning to `COC(=O)C1C(c2ccc(Br)cc2)CC2CCC1N2C` (stereo not drawn), the IC50 is 10.6 nM in test [1] and 1.69 nM in test [5]. Further, the Ratio is 6 in test [2] and 22 in test [3].

For the molecule `Cc1cccc(OC(=O)C2C(c3ccc(Cl)cc3)CC3CCC2N3C)c1` (stereo not drawn), the Ratio in test [2] came out at 230; in test [3], 293. Also, the IC50 in test [4] amounted to 2740 nM; in test [5], 9.37 nM.

`Cc1ccc(C2CC3CCC(C2C(=O)Oc2ccccc2C)N3C)cc1` (stereo not drawn): the IC50 came out at 11000 nM in test [1], 25700 nM in test [4] and 23.2 nM in test [5]. The Ratio came to 476 in test [2] and 1110 in test [3].

`CN1C2CCC1C(C(=O)N1CCOCC1)C(c1ccc(Cl)cc1)C2` (stereo not drawn): the values for the IC50 in test [1], in test [4] and in test [5] were 88800 nM, 8550 nM and 2.9 nM, respectively. In addition, the Ratio worked out at 30600 in test [2] and 2950 in test [3].

As for `CN1C2CCC1C(C(=O)Oc1ccc(Cl)cc1)C(c1ccc(Cl)cc1)C2` (stereo not drawn), the figures for the IC50 in test [1], in test [4] and in test [5] were 16900 nM, 4880 nM and 55 nM, respectively. In addition, the Ratio in test [2] was determined as 308; in test [3], 89.

As to `CON(C)C(=O)C1C(OC(=O)c2ccccc2)CC2CCC1N2C` (stereo not drawn), the IC50 in test [1] amounted to 28200 nM; in test [4] it was 3940 nM; in test [5] it was 60 nM. Further, the values for the Ratio in test [2] and in test [3] were 469 and 66, respectively.

Regarding `CN1C2CCC1C(C(=O)OCCc1ccccc1)C(OC(=O)c1ccccc1)C2` (stereo not drawn), the values for the IC50 in test [1], in test [4] and in test [5] were 615 nM, 19900 nM and 181 nM, respectively. Besides, the Ratio in test [2] worked out at 3.4; in test [3], 110.

In the case of `Cc1ccc(OC(=O)C2C(c3ccc(C)cc3)CC3CCC2N3C)cc1` (stereo not drawn), the IC50 in test [1] worked out at 16000 nM; in test [4], 4100 nM; in test [5], 81.2 nM. Further, the values for the Ratio in test [2] and in test [3] were 197 and 50, respectively.

Regarding `CN1C2CCC1C(C(=O)OC1CC1)C(c1ccc(Cl)cc1)C2` (stereo not drawn), the Ratio worked out at 175 in test [2] and 245 in test [3]. The IC50 in test [4] was 235 nM; in test [5] it was 0.96 nM.
